pIC50, pKi: −log10 of the molar value. Calls of active or inactive are those of the source. No cut-off for these calls is given here.
Key:
MDCK [1] = assay: Cytotoxicity against carbonic anhydrase 9 knockdown MDCK cells assessed as reduction in cell viability preincubated for 2 hrs followed by 72 hrs incubation under normoxic condition by Alamar blue assay; type: cell-based; settings: Canis lupus familiaris
Carbonic anhydrase 12 = Carbonic anhydrase 12 (Homo sapiens, UniProt O43570); assay: Binding affinity to recombinant human carbonic anhydrase 12 after 15 mins by stopped-flow CO2 hydration assay
Carbonic anhydrase 1 = Carbonic anhydrase 1 (Homo sapiens, UniProt P00915); assay: Binding affinity to recombinant human carbonic anhydrase 1 after 15 mins by stopped-flow CO2 hydration assay
MDCK [2] = assay: Cytotoxicity against carbonic anhydrase 9 knockdown MDCK cells assessed as reduction in cell viability after 2 hrs under hypoxic condition by Alamar blue assay; type: cell-based; settings: Canis lupus familiaris
Procedure, shortened: (§1)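 MDCK cells transfected with human CAIX (CAIX+) or scrambled control vector (CAIX−), in DMEM/10% FBS, seeded and attached overnight. Medium replaced with pre-equilibrated hypoxic DMEM (0.2% O2, 5% CO2) for 24 h. Compounds in DMSO (0.5%) added for 2 h, then washed off. Cells regrown 72 h in normoxia. Viability read by alamarBlue conversion for 2 h under normoxia.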

MDCK [3] = assay: Cytotoxicity against MDCK cells expressing carbonic anhydrase 9 assessed as reduction in cell viability after 2 hrs under hypoxic condition by Alamar blue assay; type: functional, cell-based; settings: Canis lupus familiaris; procedure, shortened: as §1
MDCK [4] = assay: Cytotoxicity against MDCK cells expressing carbonic anhydrase 9 assessed as reduction in cell viability preincubated for 2 hrs followed by 72 hrs incubation under normoxic condition by Alamar blue assay; type: functional, cell-based; settings: Canis lupus familiaris
Procedure, shortened: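 CAIX-overexpressing or scrambled-vector MDCK cells in DMEM/10% FBS, attached overnight, held 24 h at 21% O2/5% CO2. Drug added (0.5% DMSO vehicle) for 2 h, washed off, then 72 h further normoxic growth. Viability measured by 2 h alamarBlue conversion under normoxia.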

Carbonic anhydrase 9 = Carbonic anhydrase 9 (Homo sapiens, UniProt Q16790); assay: Binding affinity to recombinant human carbonic anhydrase 9 after 15 mins by stopped-flow CO2 hydration assay
Carbonic anhydrase 2 = Carbonic anhydrase 2 (Homo sapiens, UniProt P00918); assay: Binding affinity to recombinant human carbonic anhydrase 2 after 15 mins by stopped-flow CO2 hydration assay
MDCK [5] = assay: Cytotoxicity against carbonic anhydrase 9 knockdown MDCK cells assessed as reduction in cell viability after 72 hrs under normoxic condition by Alamar blue assay; type: cell-based; settings: Canis lupus familiaris
MDCK [6] = assay: Cytotoxicity against MDCK cells expressing carbonic anhydrase 9 assessed as reduction in cell viability after 72 hrs under normoxic condition by Alamar blue assay; type: functional, cell-based; settings: Canis lupus familiaris
MDCK [7] = assay: Cytotoxicity against MDCK cells expressing carbonic anhydrase 9 assessed as reduction in cell viability after 72 hrs under hypoxic condition by Alamar blue assay; type: functional, cell-based; settings: Canis lupus familiaris
MDCK [8] = assay: Cytotoxicity against carbonic anhydrase 9 knockdown MDCK cells assessed as reduction in cell viability after 72 hrs under hypoxic condition by Alamar blue assay; type: cell-based; settings: Canis lupus familiaris
HCT-116 = assay: Effect on mitochondrial respiration in human HCT116 cells expressing carbonic anhydrase 9 assessed as reduction in oxygen consumption rate at 0.5 mM […]; type: functional, cell-based
MDCK [9] = assay: Cytotoxicity against MDCK cells expressing carbonic anhydrase 9 assessed as reduction in cell viability at 500 nM pretreated for 1 hr followed by 2 Gy irradiation under normoxic condition by Alamar blue assay; type: functional, cell-based; settings: Canis lupus familiaris
Procedure, shortened: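 MDCK CAIX+ cells (human CAIX transfected) under normoxia (21% O2, 5% CO2). ATR inhibitors in 0.5% DMSO added 1 h before X-irradiation with 2 Gy. Exposure 72 h total, medium replaced, then 72 h further growth. Viability by 2 h alamarBlue conversion in normoxia.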

MDCK [10] = assay: Cytotoxicity against MDCK cells expressing carbonic anhydrase 9 assessed as reduction in cell viability at 500 nM pretreated for 1 hr followed by 4 Gy irradiation under anoxic condition by Alamar blue assay; type: functional, cell-based; settings: Canis lupus familiaris
Procedure, shortened: (§2)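 MDCK cells with or without CAIX, pre-exposed 24 h to anoxia (≤0.02% O2, 5% CO2, balance N2) in pre-equilibrated DMEM. ATR inhibitors in 0.5% DMSO added 1 h before 4 Gy X-irradiation. Exposure 72 h total, medium replaced, then 72 h normoxic regrowth. Viability by 2 h alamarBlue in normoxia.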

MDCK [11] = assay: Cytotoxicity against MDCK cells expressing carbonic anhydrase 9 assessed as reduction in cell viability at 500 nM pretreated for 72 hrs followed by 72 hrs incubation under normoxic condition by Alamar blue assay; type: functional, cell-based; settings: Canis lupus familiaris
Procedure, shortened: (§3)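 MDCK cells transfected with human CAIX or scrambled vector, normoxia (21% O2, 5% CO2). ATR inhibitors in 0.5% DMSO for 72 h, medium replaced, cells grown a further 72 h. Viability from 2 h alamarBlue conversion in normoxia.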

MDCK [12] = assay: Cytotoxicity against carbonic anhydrase 9 knockdown MDCK cells assessed as reduction in cell viability at 500 nM pretreated for 72 hrs followed by 72 hrs incubation under normoxic condition by Alamar blue assay; type: cell-based, Canis lupus familiaris; settings: dog, 0.5 µM; procedure, shortened: as §3
MDCK [13] = assay: Cytotoxicity against carbonic anhydrase 9 knockdown MDCK cells assessed as reduction in cell viability at 500 nM pretreated for 1 hr followed by 4 Gy irradiation under anoxic condition by Alamar blue assay; type: cell-based, Canis lupus familiaris; settings: dog, 0.5 µM; procedure, shortened: as §2
MDCK [14] = assay: Cytotoxicity against carbonic anhydrase 9 knockdown MDCK cells assessed as reduction in cell viability at 500 nM after 72 hrs under anoxic condition by Alamar blue assay; type: cell-based, Canis lupus familiaris; settings: dog, 0.5 µM
Procedure, shortened: (§4)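 MDCK CAIX+ or CAIX− cells, 24 h anoxic preincubation (≤0.02% O2, 5% CO2) in pre-equilibrated DMEM. ATR inhibitors (0.5% DMSO) applied for 72 h without irradiation, then washed off, and 72 h normoxic regrowth. Readout by 2 h alamarBlue conversion under normoxia.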

MDCK [15] = assay: Cytotoxicity against MDCK cells expressing carbonic anhydrase 9 assessed as reduction in cell viability at 500 nM after 72 hrs under anoxic condition by Alamar blue assay; type: functional, cell-based; settings: Canis lupus familiaris; procedure, shortened: as §4

Sequence of Carbonic anhydrase 1 (P00915 whole entry): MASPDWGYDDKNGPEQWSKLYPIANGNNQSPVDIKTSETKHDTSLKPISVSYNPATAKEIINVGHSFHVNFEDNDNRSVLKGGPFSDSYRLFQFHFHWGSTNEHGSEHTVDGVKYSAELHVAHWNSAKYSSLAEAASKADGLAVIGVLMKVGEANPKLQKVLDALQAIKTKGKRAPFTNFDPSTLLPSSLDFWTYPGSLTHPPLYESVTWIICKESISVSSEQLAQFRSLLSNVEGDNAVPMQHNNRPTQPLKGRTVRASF
Sequence of Carbonic anhydrase 12 (O43570 whole entry): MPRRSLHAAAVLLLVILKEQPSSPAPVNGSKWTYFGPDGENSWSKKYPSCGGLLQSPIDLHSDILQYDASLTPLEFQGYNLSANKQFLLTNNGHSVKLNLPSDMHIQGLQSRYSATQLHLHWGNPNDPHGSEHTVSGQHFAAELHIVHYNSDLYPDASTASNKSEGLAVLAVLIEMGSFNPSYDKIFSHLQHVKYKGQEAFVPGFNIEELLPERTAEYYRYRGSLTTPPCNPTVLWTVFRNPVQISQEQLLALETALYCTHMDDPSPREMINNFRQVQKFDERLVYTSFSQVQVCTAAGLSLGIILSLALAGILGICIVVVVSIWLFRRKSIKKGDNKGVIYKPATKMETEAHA

Row | SMILES | pIC50 (MDCK [1]) | pKi (Carbonic anhydrase 12) | pKi (Carbonic anhydrase 1) | pIC50 (MDCK [2]) | pIC50 (MDCK [3]) | pIC50 (MDCK [4]) | pKi (Carbonic anhydrase 9) | pKi (Carbonic anhydrase 2) | also measured
1 | NS(=O)(=O)c1ccc(CCNC(=O)OCCCCc2ccc(N(CCCl)CCCl)cc2)cc1 | 4.05 | 4.87 | 5.25 | 4.09 | 4.00 | 4.00 | 5.41 | 6.30 | 
2 | Cn1nnc2c(C(=O)NCCc3ccc(S(N)(=O)=O)cc3)ncn2c1=O |  |  |  |  |  |  | 7.43 |  | pIC50 (MDCK [5]): < 3.00; pIC50 (MDCK [6]): < 3.00; pIC50 (MDCK [7]): < 3.00; pIC50 (MDCK [8]): < 3.00
3 | NS(=O)(=O)c1ccc(CCNc2n[n+]([O-])c3cc4c(cc3[n+]2[O-])CCC4)cc1 | < 3.52 |  |  | < 3.52 | < 3.52 | < 3.52 | 6.51 |  | 
4 | NS(=O)(=O)c1ccc(NC(=O)CCCc2ccc(N(CCCl)CCCl)cc2)cc1 | 4.00 | 6.16 | 7.14 | 4.00 | 4.02 | 4.06 | 6.76 | 8.05 | 
5 | N=C(N)NC(=N)NCCc1ccccc1 |  |  |  |  |  |  |  |  | Activity (HCT-116): Active
6 | CS(=O)(=O)c1ccc(-c2cnc(N)c(C(=O)Nc3ccccc3)n2)cc1 |  | < 4.30 | < 4.30 |  |  |  | < 4.30 | < 4.30 | Activity (MDCK [9]): Active; Activity (MDCK [10]): Active; Activity (MDCK [11]): Active; Activity (MDCK [12]): Toxic; Activity (MDCK [13]): Non-Toxic; Activity (MDCK [14]): Toxic; Activity (MDCK [15]): Active
7 | NS(=O)(=O)c1ccc(CNC(=O)CCCc2ccc(N(CCCl)CCCl)cc2)cc1 | 4.74 | 5.13 | 5.23 | 4.85 | 4.04 | 4.01 | 5.05 | 6.13 | 
8 | Cn1nnc2c(C(=O)NCc3ccc(S(N)(=O)=O)cc3)ncn2c1=O |  |  |  |  |  |  | 6.57 |  | pIC50 (MDCK [5]): < 3.00; pIC50 (MDCK [6]): < 3.00; pIC50 (MDCK [7]): < 3.00; pIC50 (MDCK [8]): < 3.00
